The values that follow come from ChEMBL document CHEMBL4673221, “Furanoflavones pongapin and lanceolatin B blocks the cell cycle and induce senescence in CYP1A1-overexpressing breast cancer cells” (Bioorg Med Chem, 2018).

Data set [1] concerns MCF7. Kind of data set: Cell cycle arrest in human MCF-7 cells over expressing CYP1A1 assessed as down regulation of CyclinD1 after 24 hrs by western blotting assay. Format: functional, cell-based. Summed up:
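Cyclin D1 was detected by Western blot, with β-tubulin as loading control. Untreated cells served as control.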
A general note: Immunoblotting shows a protein as a band on a membrane.

The next data set concerns the target Cytochrome P450 2C9 (Homo sapiens, UniProt P11712). Kind of data set: Inhibition of human CYP2C9 expressed in Sacchrosomes using 3-cyano-7-ethoxycoumarin as substrate by fluorescence based assay. Format: ADME.
The subject of data set [2] is MCF7. As to the kind of experiment: Induction of cell cycle arrest in human MCF7 over expressing CYP1A cells assessed as accumulation at S phase incubated for 24 hrs by PI staining based flow cytometric analysis (reference value: 20.1%). Format: functional.
The target in another data set is T1, Cytochrome P450 1B1 (Homo sapiens, UniProt Q16678).
T1 sequence (Q16678 whole entry): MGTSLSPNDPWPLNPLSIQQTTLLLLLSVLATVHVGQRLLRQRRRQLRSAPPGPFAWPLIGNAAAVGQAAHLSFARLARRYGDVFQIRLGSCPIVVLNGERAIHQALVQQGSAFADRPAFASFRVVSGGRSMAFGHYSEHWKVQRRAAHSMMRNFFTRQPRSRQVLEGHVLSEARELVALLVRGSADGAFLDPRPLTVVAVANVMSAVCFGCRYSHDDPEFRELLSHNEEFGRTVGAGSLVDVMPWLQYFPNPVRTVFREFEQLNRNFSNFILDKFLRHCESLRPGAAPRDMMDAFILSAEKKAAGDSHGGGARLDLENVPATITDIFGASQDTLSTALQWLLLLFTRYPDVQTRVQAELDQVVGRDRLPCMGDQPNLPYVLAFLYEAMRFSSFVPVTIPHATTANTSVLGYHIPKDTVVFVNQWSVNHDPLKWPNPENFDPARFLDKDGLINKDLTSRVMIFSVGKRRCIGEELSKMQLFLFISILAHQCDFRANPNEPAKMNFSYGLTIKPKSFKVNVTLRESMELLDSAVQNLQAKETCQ
Kind of data set: Inhibition of human CYP1B1 expressed in human HEK293 cells using 7-ethoxyresorufin as substrate preincubated for 30 mins followed by substrate additon and measured after 60 mins by fluorescence based assay. It counts as ADME, cell-based. Put shortly:
(§1)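 The assay used live recombinant human HEK293 cells grown in suspension, each cell line expressing a single CYP (CYP1A1 or CYP1B1). Percent inhibition was read at 10 μM, and IC50 values were determined. Values are mean ± SD of three independent experiments. Alpha-naphthoflavone served as the reference inhibitor.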

Data set [3] concerns MCF7. As to the kind of experiment: Induction of cellular senescence in human MCF7 cells over expressing CYP1A assessed as increase in beta-gal-positive cells at 2 times of EC50 concentration incubated for 96 hrs by microscopic assay relative to control. It counts as functional. Put shortly:
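MCF7-1A1 cells were seeded at 25,000 per well and stabilised for 24 h, then treated for 96 h. Cells were fixed for 10 min at room temperature and stained for β-galactosidase at 37 °C without CO2 for 48 h. The percentage of blue-stained cells was counted by phase-contrast microscopy against untreated cultures.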

The target in data set [4] is T2, Cytochrome P450 1A1 (Homo sapiens, UniProt P04798).
T2 sequence (P04798 whole entry): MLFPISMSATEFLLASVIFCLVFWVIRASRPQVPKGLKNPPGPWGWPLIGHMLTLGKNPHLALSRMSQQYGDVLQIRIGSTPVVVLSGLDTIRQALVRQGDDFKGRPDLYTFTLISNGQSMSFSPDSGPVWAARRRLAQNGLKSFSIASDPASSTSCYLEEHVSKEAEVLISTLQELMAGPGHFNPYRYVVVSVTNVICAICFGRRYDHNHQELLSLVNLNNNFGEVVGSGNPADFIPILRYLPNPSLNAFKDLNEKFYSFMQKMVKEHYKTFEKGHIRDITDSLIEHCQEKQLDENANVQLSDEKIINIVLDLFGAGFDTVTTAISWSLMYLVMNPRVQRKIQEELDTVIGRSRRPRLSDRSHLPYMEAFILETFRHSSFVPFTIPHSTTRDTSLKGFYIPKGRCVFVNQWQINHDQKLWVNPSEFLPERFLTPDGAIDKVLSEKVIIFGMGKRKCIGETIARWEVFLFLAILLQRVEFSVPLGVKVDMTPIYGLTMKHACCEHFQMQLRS
Kind of data set: Inhibition of human CYP1A1 expressed in HEK293 cells assessed as reduction in CYP1A1 mediated […] induced-toxicity by measuring EC50 at 3 times of IC50 concentration by MTT assay relative to control. It counts as cell-based. The arrangement: scale not given: the % may be the effect or the level left. Summed up: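 Adherent HEK293 cells transfected with pcDNA3.1/hCYP1A1 were exposed to B[a]P over 0.05–100 µM, with inhibitor at 3x its IC50 from the suspension HEK293-CYP1A1 assay. The EC50 of B[a]P for cell growth inhibition was derived. Cells transfected with empty plasmid were used for comparison. Values are mean and SD of three independent experiments.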

For the next data set, the target named is T3, Cytochrome P450 2C8 (Homo sapiens, UniProt P10632).
T3 sequence (P10632 whole entry): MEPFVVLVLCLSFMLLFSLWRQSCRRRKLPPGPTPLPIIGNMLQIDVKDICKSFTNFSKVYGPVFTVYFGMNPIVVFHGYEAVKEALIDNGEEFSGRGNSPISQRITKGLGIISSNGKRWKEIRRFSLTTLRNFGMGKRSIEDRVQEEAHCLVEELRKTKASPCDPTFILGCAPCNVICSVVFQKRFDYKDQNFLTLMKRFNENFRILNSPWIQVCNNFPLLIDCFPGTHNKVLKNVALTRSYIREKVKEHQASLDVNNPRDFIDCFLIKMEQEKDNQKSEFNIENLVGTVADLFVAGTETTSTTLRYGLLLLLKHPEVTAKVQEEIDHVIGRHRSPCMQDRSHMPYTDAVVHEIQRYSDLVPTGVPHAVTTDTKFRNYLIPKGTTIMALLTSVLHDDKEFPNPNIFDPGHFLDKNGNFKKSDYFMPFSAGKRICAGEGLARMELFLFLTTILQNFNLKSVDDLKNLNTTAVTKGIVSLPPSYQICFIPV
As to the kind of experiment: Inhibition of human CYP2C8 expressed in Sacchrosomes by fluorescence based assay. It counts as ADME.

Data set [5] deals with T2, Cytochrome P450 1A1. Kind of data set: Inhibition of human CYP1A1 expressed in human HEK293 cells using 7-ethoxyresorufin as substrate preincubated for 30 mins followed by substrate additon and measured after 60 mins by fluorescence based assay. Format: cell-based. Summed up:
as §1

The target of another data set is Cytochrome P450 2E1 (Homo sapiens, UniProt P05181). Kind of data set: Inhibition of human CYP2E1 expressed in Sacchrosomes by fluorescence based assay. It counts as ADME.
In another data set the target is Cytochrome P450 2C19 (Homo sapiens, UniProt P33261). As to the kind of experiment: Inhibition of human CYP2C19 expressed in Sacchrosomes using 3-cyano-7-ethoxycoumarin as substrate by fluorescence based assay. Format: ADME.

The source made the active and inactive calls. No cut-off for these calls is given here.

Sequence of Cytochrome P450 2E1 (P05181 whole entry): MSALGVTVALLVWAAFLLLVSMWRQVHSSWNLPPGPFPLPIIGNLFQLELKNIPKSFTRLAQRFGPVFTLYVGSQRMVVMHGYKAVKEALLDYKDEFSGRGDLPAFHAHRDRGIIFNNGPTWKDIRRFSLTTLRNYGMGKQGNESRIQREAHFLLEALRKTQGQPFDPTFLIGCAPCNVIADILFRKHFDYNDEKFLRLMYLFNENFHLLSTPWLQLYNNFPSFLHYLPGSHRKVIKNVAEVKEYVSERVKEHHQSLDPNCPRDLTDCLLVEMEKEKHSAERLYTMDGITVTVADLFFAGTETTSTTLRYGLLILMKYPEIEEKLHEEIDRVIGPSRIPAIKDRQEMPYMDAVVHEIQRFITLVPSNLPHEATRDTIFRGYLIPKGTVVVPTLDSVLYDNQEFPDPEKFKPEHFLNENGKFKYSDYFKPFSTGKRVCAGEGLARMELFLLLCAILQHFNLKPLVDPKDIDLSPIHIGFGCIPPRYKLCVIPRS
Sequence of Cytochrome P450 2C9 (P11712 whole entry): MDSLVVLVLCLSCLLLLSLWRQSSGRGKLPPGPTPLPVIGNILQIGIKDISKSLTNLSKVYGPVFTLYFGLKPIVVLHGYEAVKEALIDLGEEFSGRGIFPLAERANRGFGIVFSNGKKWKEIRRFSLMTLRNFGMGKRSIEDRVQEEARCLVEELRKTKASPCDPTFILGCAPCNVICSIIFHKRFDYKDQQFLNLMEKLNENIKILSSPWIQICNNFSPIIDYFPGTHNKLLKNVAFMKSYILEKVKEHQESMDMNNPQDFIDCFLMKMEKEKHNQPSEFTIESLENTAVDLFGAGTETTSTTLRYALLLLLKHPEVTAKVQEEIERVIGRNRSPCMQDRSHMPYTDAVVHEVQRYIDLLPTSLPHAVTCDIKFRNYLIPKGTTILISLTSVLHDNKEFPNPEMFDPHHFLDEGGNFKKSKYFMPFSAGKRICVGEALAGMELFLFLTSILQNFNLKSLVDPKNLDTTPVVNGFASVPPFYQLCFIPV
Sequence of Cytochrome P450 2C19 (P33261 whole entry): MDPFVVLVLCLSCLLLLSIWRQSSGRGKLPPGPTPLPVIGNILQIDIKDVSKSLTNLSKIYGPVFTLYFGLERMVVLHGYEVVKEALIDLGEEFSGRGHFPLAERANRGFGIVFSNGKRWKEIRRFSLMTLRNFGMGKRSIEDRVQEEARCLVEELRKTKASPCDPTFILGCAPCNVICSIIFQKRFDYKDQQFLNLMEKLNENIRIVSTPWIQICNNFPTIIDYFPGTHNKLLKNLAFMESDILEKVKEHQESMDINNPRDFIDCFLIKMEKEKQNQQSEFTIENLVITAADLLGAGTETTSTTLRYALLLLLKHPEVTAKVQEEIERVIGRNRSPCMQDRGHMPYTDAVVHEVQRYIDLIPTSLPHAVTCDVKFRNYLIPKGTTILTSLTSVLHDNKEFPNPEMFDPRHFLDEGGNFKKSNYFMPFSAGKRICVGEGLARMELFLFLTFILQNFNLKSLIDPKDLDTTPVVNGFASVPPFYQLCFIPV

The IC50 is the midpoint of a concentration-inhibition curve. On to `O=c1cc(-c2ccccc2)oc2c1ccc1occc12` [LANCEOLATIN B], for which the outcome in the data set on MCF7 [1] was Active. Further, the IC50 at Cytochrome P450 2C9 is above 20 µM; on Cytochrome P450 1B1, 0.39 µM; on Cytochrome P450 2C8, above 20 µM; against Cytochrome P450 1A1 [5], 0.02 µM; at Cytochrome P450 2E1, above 20 µM; against Cytochrome P450 2C19, above 20 µM. In addition, the Activity is reported as 7.1% in the data set on MCF7 [2], 60% in the data set with MCF7 [3] and 100% at Cytochrome P450 1A1 [4].
As for `COc1c(-c2ccc3c(c2)OCO3)oc2c(ccc3occc32)c1=O` [PONGAPIN], in the data set with MCF7 [1], the result was Active. The IC50 against Cytochrome P450 2C9 was above 20 µM; against Cytochrome P450 1B1, 1.06 µM; on Cytochrome P450 2C8, above 20 µM; at Cytochrome P450 1A1 [5], 0.02 µM; at Cytochrome P450 2E1, above 20 µM; against Cytochrome P450 2C19, above 20 µM. Moreover, the Activity was 6.7% with MCF7 [2], 60% in the data set with MCF7 [3] and 100% on Cytochrome P450 1A1 [4].
